Source: ChEMBL document CHEMBL1649184, “Mutations in the nonstructural protein 3A confer resistance to the novel enterovirus replication inhibitor TTP-8307” (Antimicrob Agents Chemother, 2009)
pEC50: −log10 of the molar value. Active and inactive are the calls of the source. The rule behind the calls is not given here.

Columns and labels:
Poliovirus 2 = test: Antiviral activity against Human poliovirus 2 Sabin infected in african green monkey Vero cells assessed as inhibition of virus-induced cytopathic effect after 3 days by MTS-based CPE reduction assay; assay type: functional, organism-based; settings: Enterovirus C, 72 h
How it was run: (§1)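 Confluent cells infected with 100 CCID50 virus, adsorbed 2 h at 37°C, then virus removed and serial compound dilutions added (DMSO stocks diluted in MEM with 2% FBS). Incubated 3 days at 37°C until full CPE in virus controls. Viability read by MTS/PMS, OD498 after 2 h. EC50 by logarithmic interpolation of % CPE protection. Mean of at least three independent experiments.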

Poliovirus 1 = test: Antiviral activity against Human poliovirus 1 strain Sabin infected in african green monkey Vero cells assessed as inhibition of virus-induced cytopathic effect after 3 days by MTS-based CPE reduction assay; assay type: functional, cell-based; settings: Enterovirus C, 72 h; how it was run: as §1
[1] = Antiviral activity against Human coxsackievirus A21 (strain Coe) infected in african green monkey Vero cells assessed as inhibition of virus-induced cytopathic effect after 3 days by MTS-based CPE reduction assay; assay type: functional, cell-based; settings: Enterovirus C, 72 h; how it was run: as §1
[2] = Antiviral activity against Coxsackievirus B3 (strain Nancy) infected in african green monkey Vero cells assessed as inhibition of virus-induced cytopathic effect after 3 days by MTS-based CPE reduction assay; assay type: functional, cell-based; settings: Enterovirus B, 72 h
How it was run: (§2)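 Confluent cells infected with 100 CCID50 virus; 2 h adsorption at 37°C (35°C for rhinovirus), then inoculum removed and serial compound dilutions added. Incubated 3 days at 37°C until full CPE in virus controls. MTS/PMS added for 2 h, OD498 read; % CPE from cell and virus controls; EC50 as 50% protection, by logarithmic interpolation. Mean of ≥3 independent experiments.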

[3] = Antiviral activity against Human enterovirus 71 (strain BRCR) infected in african green monkey Vero cells assessed as inhibition of virus-induced cytopathic effect after 3 days by MTS-based CPE reduction assay; assay type: functional, cell-based; settings: Enterovirus A, 72 h; how it was run: as §2
[4] = Antiviral activity against Human coxsackievirus A16 (strain G-10) A16 infected in african green monkey Vero cells assessed as inhibition of virus-induced cytopathic effect after 3 days by MTS-based CPE reduction assay; assay type: functional, cell-based; settings: Enterovirus A, 72 h; how it was run: as §2
rhinovirus A89 = test: Antiviral activity against Human rhinovirus 89 infected in african green monkey Vero cells assessed as inhibition of virus-induced cytopathic effect after 3 days by MTS-based CPE reduction assay; assay type: functional, organism-based; settings: Rhinovirus A, 72 h; how it was run: as §2
rhinovirus A2 = test: Antiviral activity against Human rhinovirus 2 infected in african green monkey Vero cells assessed as inhibition of virus-induced cytopathic effect after 3 days by MTS-based CPE reduction assay; assay type: functional, organism-based; settings: Rhinovirus A, 72 h; how it was run: as §2
rhinovirus A29 = test: Antiviral activity against Human rhinovirus 29 infected in african green monkey Vero cells assessed as inhibition of virus-induced cytopathic effect after 3 days by MTS-based CPE reduction assay; assay type: functional, organism-based; settings: Rhinovirus A, 72 h; how it was run: as §2
Coxsackievirus B3 [5] = test: Antiviral activity against Human coxsackievirus B3 harboring wild type nonstructural protein 3A infected in african green monkey Vero cells assessed as inhibition of virus-induced cytopathic effect after 3 days by plaque assay; assay type: functional, organism-based; settings: Enterovirus B, 72 h
Coxsackievirus B3 [6] = test: Antiviral activity against Human coxsackievirus B3 harboring nonstructural protein 3A I8T mutant infected in african green monkey Vero cells assessed as inhibition of virus-induced cytopathic effect after 3 days by plaque assay; assay type: functional, organism-based; settings: Enterovirus B, 72 h
Coxsackievirus B3 [7] = test: Antiviral activity against Human coxsackievirus B3 harboring nonstructural protein 3A V45A mutant infected in african green monkey Vero cells assessed as inhibition of virus-induced cytopathic effect after 3 days by plaque assay; assay type: functional, organism-based; settings: Enterovirus B, 72 h
Coxsackievirus B3 [8] = test: Antiviral activity against Human coxsackievirus B3 harboring nonstructural protein 3A I54F mutant infected in african green monkey Vero cells assessed as inhibition of virus-induced cytopathic effect after 3 days by plaque assay; assay type: functional, organism-based; settings: Enterovirus B, 72 h
Coxsackievirus B3 [9] = test: Antiviral activity against Human coxsackievirus B3 harboring nonstructural protein 3A H57Y mutant infected in african green monkey Vero cells assessed as inhibition of virus-induced cytopathic effect after 3 days by plaque assay; assay type: functional, organism-based; settings: Enterovirus B, 72 h
rhinovirus B86 = test: Antiviral activity against Human rhinovirus 86 infected in african green monkey Vero cells assessed as inhibition of virus-induced cytopathic effect after 3 days by MTS-based CPE reduction assay; assay type: functional, organism-based; settings: Rhinovirus B, 72 h; how it was run: as §2
rhinovirus A85 = test: Antiviral activity against Human rhinovirus 85 infected in african green monkey Vero cells assessed as inhibition of virus-induced cytopathic effect after 3 days by MTS-based CPE reduction assay; assay type: functional, organism-based; settings: Rhinovirus A, 72 h; how it was run: as §2
rhinovirus B72 = test: Antiviral activity against Human rhinovirus 72 infected in african green monkey Vero cells assessed as inhibition of virus-induced cytopathic effect after 3 days by MTS-based CPE reduction assay; assay type: functional, organism-based; settings: Rhinovirus B, 72 h; how it was run: as §2
rhinovirus B70 = test: Antiviral activity against Human rhinovirus 70 infected in african green monkey Vero cells assessed as inhibition of virus-induced cytopathic effect after 3 days by MTS-based CPE reduction assay; assay type: functional, organism-based; settings: Rhinovirus B, 72 h; how it was run: as §2
rhinovirus A63 = test: Antiviral activity against Human rhinovirus 63 infected in african green monkey Vero cells assessed as inhibition of virus-induced cytopathic effect after 3 days by MTS-based CPE reduction assay; assay type: functional, organism-based; settings: Rhinovirus A, 72 h; how it was run: as §2
rhinovirus A45 = test: Antiviral activity against Human rhinovirus 45 infected in african green monkey Vero cells assessed as inhibition of virus-induced cytopathic effect after 3 days by MTS-based CPE reduction assay; assay type: functional, organism-based; settings: Rhinovirus A, 72 h; how it was run: as §2
[10] = Antiviral activity against Human rhinovirus 42 infected in african green monkey Vero cells assessed as inhibition of virus-induced cytopathic effect after 3 days by MTS-based CPE reduction assay; assay type: functional, cell-based; settings: Rhinovirus B, 72 h; how it was run: as §2
rhinovirus A41 = test: Antiviral activity against Human rhinovirus 41 infected in african green monkey Vero cells assessed as inhibition of virus-induced cytopathic effect after 3 days by MTS-based CPE reduction assay; assay type: functional, organism-based; settings: Rhinovirus A, 72 h; how it was run: as §2
rhinovirus A39 = test: Antiviral activity against Human rhinovirus 39 infected in african green monkey Vero cells assessed as inhibition of virus-induced cytopathic effect after 3 days by MTS-based CPE reduction assay; assay type: functional, organism-based; settings: Rhinovirus A, 72 h; how it was run: as §2
rhinovirus A15 = test: Antiviral activity against Human rhinovirus 15 infected in african green monkey Vero cells assessed as inhibition of virus-induced cytopathic effect after 3 days by MTS-based CPE reduction assay; assay type: functional, organism-based; settings: Rhinovirus A, 72 h; how it was run: as §2
rhinovirus B14 = test: Antiviral activity against Human rhinovirus 14 infected in african green monkey Vero cells assessed as inhibition of virus-induced cytopathic effect after 3 days by MTS-based CPE reduction assay; assay type: functional, organism-based; settings: Rhinovirus B, 72 h; how it was run: as §2
rhinovirus A9 = test: Antiviral activity against Human rhinovirus 9 infected in african green monkey Vero cells assessed as inhibition of virus-induced cytopathic effect after 3 days by MTS-based CPE reduction assay; assay type: functional, organism-based; settings: Rhinovirus A, 72 h; how it was run: as §2
Poliovirus 3 = test: Antiviral activity against Human poliovirus 3 strain Sabin infected in african green monkey Vero cells assessed as inhibition of virus-induced cytopathic effect after 3 days by MTS-based CPE reduction assay; assay type: functional, organism-based; settings: Enterovirus C, 72 h; how it was run: as §1
Vero [11] = test: Antiviral activity against Coxsackievirus B3 (strain Nancy) infected in african green monkey Vero cells assessed as inhibition of virus-induced cytopathic effect after 3 days by plaque assay; assay type: functional, cell-based
How it was run: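 Confluent Vero cells infected with CVB3 for 2 h at 37°C with gentle shaking, washed twice with PBS, then overlaid with 0.4% agar with or without compound. After 3-4 days, fixed with 4% formaldehyde, agar removed, Giemsa-stained and plaques counted. Read at day 3 post-infection; averages ± SD of three independent experiments.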

Vero [12] = test: Antiviral activity against Coxsackievirus B3 (strain Nancy) infected in african green monkey Vero cells assessed as inhibition viral replication at 25 uM administered at 1 hr interval starting at 1 hr before viral infection measured within first 3 hrs postinfection; assay type: functional, cell-based
How it was run: (§3)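 Confluent Vero cells infected with 10⁴ CCID50 CVB3, 1 h adsorption at 37°C, inoculum replaced with medium. Compound (final 25 µM) added at 1-h intervals, starting 1 h before infection. At 8 h post-infection, supernatant and intracellular RNA collected and viral RNA quantified by one-step TaqMan qRT-PCR against a synthetic transcript standard curve; normalized to 0-h point; two independent experiments.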

Vero [13] = test: Antiviral activity against Coxsackievirus B3 (strain Nancy) infected in african green monkey Vero cells assessed as inhibition viral replication at 25 uM administered at 1 hr interval starting at 3 hrs after viral infection; assay type: functional, cell-based; how it was run: as §3
[14] = tested on: Coxsackievirus B3 (strain Nancy); test: Antiviral activity against Coxsackievirus B3 (strain Nancy) infected in buffalo green monkey cells assessed as inhibition of viral RNA accumulation at 25 uM by luciferase reporter gene assay; assay type: functional, cell-based
How it was run: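 BGM cells transfected with RNA from SalI-linearized CVB3 subgenomic replicon with luciferase replacing P1, with or without 25 µM compound. At set times post-transfection, cells washed with PBS, lysed, and luciferase measured as relative light units. Averages ± SD of three independent experiments.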

[15] = tested on: Coxsackievirus B3 (strain Nancy); test: Antiviral activity against Coxsackievirus B3 (strain Nancy) infected in buffalo green monkey cells assessed as inhibition of viral RNA accumulation at 2 mM by luciferase reporter gene assay; assay type: functional, cell-based
Coxsackievirus B3 [16] = test: Inhibition of viral polyprotein synthesis in Coxsackievirus B3 (strain Nancy) infected in buffalo green monkey cells at 25 uM by SDS PAGE assay; assay type: functional, cell-based
How it was run: (§4)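 Confluent BGM cells infected with CVB3 at MOI 50. At 5 h, methionine starvation for 30 min, then 30-min [35S]Met pulse with or without 25 µM compound. At 6 h, lysed in Tris-HCl pH 7.4/NaCl/EDTA/NP-40/0.05% SDS buffer; translation products resolved by SDS-PAGE. Three independent experiments.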

Coxsackievirus B3 [17] = test: Inhibition of viral polyprotein processing in Coxsackievirus B3 (strain Nancy) infected in buffalo green monkey cells at 25 uM by SDS PAGE assay; assay type: functional, cell-based; how it was run: as §4
[18] = Cytotoxicity against african green monkey Vero cells; assay type: cell-based; settings: chlorocebus sabaeus, read-out: TC50 (the source's name)
How it was run: (§5)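 Cytotoxicity measured on confluent Vero and HeLa cells, given as 50% cytotoxic concentration; solubility limit in assay medium 100 µM.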

[19] = Cytotoxicity against human HeLa cells; assay type: cell-based; settings: read-out: TC50 (the source's name); how it was run: as §5

| Structure (SMILES) | pEC50 (Poliovirus 2) | pEC50 (Poliovirus 1) | pEC50 [1] | pEC50 [2] | pEC50 [3] | pEC50 [4] | pEC50 (rhinovirus A89) | pEC50 (rhinovirus A2) | pEC50 (rhinovirus A29) | pEC50 (Coxsackievirus B3 [5]) | pEC50 (Coxsackievirus B3 [6]) | pEC50 (Coxsackievirus B3 [7]) | pEC50 (Coxsackievirus B3 [8]) | pEC50 (Coxsackievirus B3 [9]) | pEC50 (rhinovirus B86) | pEC50 (rhinovirus A85) | pEC50 (rhinovirus B72) | pEC50 (rhinovirus B70) | pEC50 (rhinovirus A63) | pEC50 (rhinovirus A45) | other results |
| --- | --- | --- | --- | --- | --- | --- | --- | --- | --- | --- | --- | --- | --- | --- | --- | --- | --- | --- | --- | --- | --- |
| CC(C)S(=O)(=O)n1c(N)nc2ccc(/C(=N/O)c3ccccc3)cc21 [ENVIROXIME] | 7.22 | 6.72 | 6.32 | 5.72 | 6.82 | 6.92 | 7.00 | 7.59 | 7.54 | 6.30 | 6.15 | 5.82 | 5.74 | 5.77 | 6.85 | 7.48 | 6.14 | 6.96 | 7.57 | 6.60 | pEC50 [10]: 6.96; pEC50 (rhinovirus A41): 7.57; pEC50 (rhinovirus A39): 7.55; pEC50 (rhinovirus A15): 7.38; pEC50 (rhinovirus B14): 6.96; pEC50 (rhinovirus A9): 7.42; pEC50 (Poliovirus 3): 7.40 |
| C[C@@H](NC(=O)c1cccc(-c2cnc(-c3cc4ccccc4cn3)[nH]2)c1)c1ccc(F)cc1 | 6.24 | 6.29 | 5.27 | 5.92 | < 4.22 | 6.07 | < 4.30 | 6.10 | 6.11 | 5.72 | 5.22 | 4.75 | 4.70 | 4.82 | < 4.30 | 5.91 | < 4.30 | < 4.30 | 7.04 | 6.00 | inhibition (Vero [11]): Dose-dependent effect; inhibition (Vero [12]): Active; inhibition (Vero [13]): inactive; inhibition [14]: Active; inhibition [15]: Active; inhibition (Coxsackievirus B3 [16]): inactive; inhibition (Coxsackievirus B3 [17]): inactive; pEC50 [10]: < 4.30; pEC50 (rhinovirus A41): < 4.30; pEC50 (rhinovirus A39): 6.19; pEC50 (rhinovirus A15): < 4.30; pEC50 (rhinovirus B14): < 4.30; pEC50 (rhinovirus A9): < 4.30; pEC50 (Poliovirus 3): 6.57 |
| C[C@@H](NC(=O)c1cccc(-c2c[nH]c(-c3cc4ccccc4cn3)n2)c1)c1ccc(F)cc1 | – | – | – | – | – | – | – | – | – | – | – | – | – | – | – | – | – | – | – | – | CC50 [18]: > 100000 nM; CC50 [19]: > 100000 nM |
| Fc1cccc(F)c1C1SCc2nc3cc(C(F)(F)F)ccc3n21 (stereo not drawn) | – | – | – | – | – | – | – | – | – | 5.54 | 5.54 | 5.44 | 5.43 | 5.47 | – | – | – | – | – | – | – |
